We go through 17 compounds from ChEMBL document CHEMBL2093137, “WHO-TDR NTD Screening”.

The test system of series [1] is Plasmodium falciparum K1. As to the kind of experiment: WHO-TDR: Malaria. In kind it is functional, organism-based, Homo sapiens. Conditions: Erythrocyte. The method, boiled down: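 Values are IC50 figures for antiplasmodial potency. They come from a whole-organism screen of 10,000 diverse Life Chemicals compounds against Plasmodium falciparum K1 growing inside human red blood cells, run by previously published standard procedures.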

The nature of series [2]: WHO-TDR: Cytotoxicity. Format: toxicity, cell-based. The following applies: human, MRC5 cells.
In series [3] the test system is Trypanosoma brucei brucei. As to the kind of experiment: WHO-TDR: Human African Trypanosomiasis (HAT). Format: functional, organism-based. Conditions: Squib-427. In short, it runs like this: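 Values are IC50 figures for antiparasitic potency. They come from a whole-organism screen of 10,000 diverse Life Chemicals compounds against bloodstream-form Trypanosoma brucei (Squib 427 strain).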

Series [4] concerns Brugia malayi. As to the kind of experiment: (§1) WHO-TDR: Lymphatic Filariasis. In kind it is functional, organism-based. The method, boiled down: (§2)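 Whole-organism screen of a 10,000-compound diverse library from Life Chemicals, filtered for drug-likeness and reactive groups, against Brugia malayi microfilariae. The assay followed previously published standard procedures, with reference drugs as positive controls. Activity is reported as percent inhibition and as IC50.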

Series [5] relates to Brugia malayi. The series is described as §1. More on the design: concentration or dose not given beside the values. In kind it is functional. In short, it runs like this: as §2
The subject of series [6] is Leishmania infantum. As to the kind of experiment: WHO-TDR: Leishmaniasis. Conditions: Macrophage. In kind it is functional, organism-based, Mus musculus. In short, it runs like this:
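Values are IC50 figures for antiparasitic potency. They come from a whole-organism screen of a 10,000-compound diverse Life Chemicals library against Leishmania infantum MHOM/MA(BE)/67 amastigotes inside murine peritoneal macrophage host cells.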

Series [7] relates to Brugia malayi. The description is as §1. In kind it is functional. More on the design: concentration or dose not given beside the values. The method, boiled down: as §2
This is another data set of the same source.

Series [8] deals with Schistosoma mansoni. As to the kind of experiment: WHO-TDR: Schistosomiasis. More on the design: concentration or dose not given beside the values. In kind it is functional. In short, it runs like this:
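Whole-organism screen of a 10,000-compound diverse library from Life Chemicals, filtered for drug-likeness and reactive groups, against larval and/or adult worms of Schistosoma mansoni Puerto Rican strain. The assay followed previously published standard procedures, with a reference drug as positive control. Activity is reported as percent inhibition and as IC50.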

Series [9] has as its system Trypanosoma cruzi. As to the kind of experiment: WHO-TDR: Chagas disease. Format: functional, organism-based, Homo sapiens. The following applies: MRC5. The method, boiled down:
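Whole-organism screen of a 10,000-compound diverse library from Life Chemicals, filtered for drug-likeness and reactive groups, against intracellular amastigotes of Trypanosoma cruzi Tulahuen CL2 beta-galactosidase strain grown in MRC-5SV2 human lung fibroblast host cells. The assay followed previously published standard procedures, with a reference drug as positive control. Antiparasitic potency is reported as IC50.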

In series [10] the test system is Onchocerca ochengi. As to the kind of experiment: WHO-TDR: Onchocerciasis. Format: functional. Set-up: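 at 12.5 µM on microfilariae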. The method, boiled down: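 Whole-organism screen of a 10,000-compound diverse library from Life Chemicals, filtered for drug-likeness and reactive groups, against microfilariae of Onchocerca ochengi or Onchocerca lienalis, used as animal-pathogen stand-ins for the human parasite. The assay followed previously published standard procedures, with reference drugs as positive controls. Activity is reported as percent inhibition and as IC50.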

Each structure is given as a SMILES string. Converted amounts (≈) assume the structure as drawn.

What is called IC50 is the point on the concentration scale where inhibition reaches its midpoint. By % Inhibition is commonly meant how much of the control response was suppressed. `COc1ccc(NC(=O)c2oc3ccccc3c2NC(=O)c2cccc(Cl)c2)c(OC)c1`: the IC50 in [1] was greater than 13.5 µg/mL; in series [2], greater than 13.5 µg/mL; in series [3], greater than 13.5 µg/mL; in [4], 4.49 µM; in series [6], greater than 13.5 µg/mL; in [9], greater than 13.5 µg/mL. In addition, the figures for the “% Inhibition” value in [5], in series [7] and in series [8] were 0%, 100% and 25%, respectively.

Take `COc1ccc2nc(Nc3nc(-c4ccccn4)cs3)sc2c1`: the IC50 was 0.312 µg/mL (≈ 0.915 µM) in series [1]; 0.129 µg/mL (≈ 0.378 µM) in [2]; less than 0.102 µg/mL in [3]; 2.61 µM in series [4]; 0.323 µg/mL (≈ 0.949 µM) in series [6]; less than 0.102 µg/mL in series [9]. Further, the figures for the “% Inhibition” value in series [5], in series [7] and in series [8] were 25%, 100% and 0%, respectively.

On to `O=C(Cc1cc(-c2ccc(Cl)cc2)on1)Nc1cccnc1`, for which the “% Inhibition” value amounted to 75% in series [10], 0% in [5], 100% in series [7] and 0% in [8]. The IC50 was greater than 9.41 µg/mL in series [1]; 1.19 µg/mL (≈ 3.8 µM) in series [2]; greater than 9.41 µg/mL in series [3]; 1.77 µM in [4]; greater than 9.41 µg/mL in series [6]; 2.25 µg/mL (≈ 7.18 µM) in [9].

As for `Cc1c(Cl)ccc2sc(NC(=O)c3ccc(S(=O)(=O)N4CC(C)CC(C)C4)cc3)nc12` (stereo not given), the IC50 in series [1] was greater than 14.3 µg/mL; in series [2], greater than 14.3 µg/mL; in series [3], greater than 15.3 µg/mL; in series [4], 1.07 µM; in series [6], 4.64 µg/mL (≈ 9.71 µM); in series [9], greater than 14.3 µg/mL. In addition, the “% Inhibition” value is listed as 80% in [5], 100% in [7] and 0% in series [8].

For the compound `Cc1nc2ccc3nc(Nc4nc5c(F)cccc5s4)sc3c2s1`, the IC50 is greater than 11.2 µg/mL in [1]; greater than 11.2 µg/mL in series [2]; greater than 11.2 µg/mL in series [3]; 5.21 µM in [4]; greater than 11.2 µg/mL in [6]; greater than 11.2 µg/mL in series [9]. Further, the entries for the “% Inhibition” value in [5], in series [7] and in series [8] were 50%, 100% and 0%, respectively.

Regarding `CCn1ccc(C(=O)Nc2nc(-c3cc(Cl)ccc3Cl)cs2)n1`, the “% Inhibition” value was 50% in series [10], 0% in series [5], 100% in [7] and 50% in series [8]. The IC50 in [1] was greater than 11 µg/mL; in series [2], greater than 11 µg/mL; in [3], 3.52 µg/mL (≈ 9.6 µM); in series [4], 5.18 µM; in series [6], greater than 11 µg/mL; in series [9], greater than 11 µg/mL.

As to `CC(C)c1ccc2nc(Nc3nc4ccc(S(C)(=O)=O)cc4s3)sc2c1`, the IC50 was greater than 12.1 µg/mL in series [1]; greater than 12.1 µg/mL in series [2]; greater than 12.1 µg/mL in series [3]; 4.95 µM in [4]; 3.92 µg/mL (≈ 9.71 µM) in [6]; greater than 12.1 µg/mL in series [9]. Besides, the “% Inhibition” value was 25% in [5], 100% in series [7] and 0% in [8].

For the compound `CCCCc1ccc(NC(=O)CSc2cn(CC)c3ccccc23)cc1`, the IC50 in series [1] was greater than 11 µg/mL; in series [2] it was greater than 11 µg/mL; in series [3], 3.56 µg/mL (≈ 9.71 µM); in [4], 3.54 µM; in [6] it was greater than 11 µg/mL; in series [9], 2.93 µg/mL (≈ 7.99 µM). In addition, the “% Inhibition” value in series [5] stood at 0%; in series [7], 100%; in [8], 0%.

`O=C(Nc1nc2c(Cl)ccc(Cl)c2s1)C1=COCCO1`: the IC50 in series [1] was greater than 9.93 µg/mL; in series [2], greater than 9.93 µg/mL; in series [3], greater than 10.6 µg/mL; in series [4], 3.97 µM; in series [6], greater than 9.93 µg/mL; in series [9] it was greater than 9.93 µg/mL. The “% Inhibition” value in [5] was 25%; in [7], 100%; in series [8], 0%.

With `CC(=O)Nc1ccc2nc(Nc3nc4ccc(C(C)C)cc4s3)sc2c1`, the IC50 is 2.19 µg/mL (≈ 5.72 µM) in [1]; greater than 11.5 µg/mL in series [2]; 4.49 µg/mL (≈ 11.7 µM) in series [3]; 5.09 µM in [4]; 4.12 µg/mL (≈ 10.8 µM) in [6]; 2.37 µg/mL (≈ 6.2 µM) in series [9]. For the same compound, the “% Inhibition” value is 25% in [5], 100% in [7] and 0% in [8].

As to `Cc1cc(C)c2sc(NC(=O)c3nc4ccccc4s3)nc2c1`, the IC50 in series [1] was greater than 10.2 µg/mL; in [2], greater than 10.2 µg/mL; in series [3], greater than 10.9 µg/mL; in series [4], 2.5 µM; in series [6], greater than 10.2 µg/mL; in [9], greater than 10.2 µg/mL. Besides, the “% Inhibition” value in series [5] is listed as 25%; in series [7], 100%; in [8], 0%.

For `CC1CCc2c(sc(Nc3nc4c(F)cccc4s3)c2C(N)=O)C1` (stereo not given), the concentration for half-maximal inhibition (IC50) was 2.69 µg/mL (≈ 7.46 µM) in series [1]; greater than 10.8 µg/mL in [2]; 2.31 µg/mL (≈ 6.39 µM) in series [3]; 4.99 µM in series [4]; 3.51 µg/mL (≈ 9.71 µM) in series [6]; 4.66 µg/mL (≈ 12.9 µM) in series [9]. For the same compound, the “% Inhibition” value in [5] stood at 25%; in series [7], 100%; in series [8] it was 0%.

Turning to `COc1cccc2sc(Nc3sc4c(c3C(N)=O)CCCC4)nc12`, the IC50 in series [1] was 4.55 µg/mL (≈ 12.7 µM); in series [2] it was 3.58 µg/mL (≈ 9.95 µM); in series [3], 0.947 µg/mL (≈ 2.63 µM); in series [4], 4.51 µM; in [6], 4.55 µg/mL (≈ 12.7 µM); in [9], 3 µg/mL (≈ 8.35 µM). Also, the “% Inhibition” value is reported as 50% in series [5], 100% in [7] and 12.5% in series [8].

Take `CS(=O)(=O)c1ccc2nc(Nc3nc4c(F)cccc4s3)sc2c1`: the IC50 in series [1] is 6.16 µg/mL (≈ 16.2 µM); in [2], greater than 11.4 µg/mL; in series [3], greater than 11.4 µg/mL; in series [4], 4.49 µM; in series [6], greater than 11.4 µg/mL; in series [9], greater than 11.4 µg/mL. Besides, the results for the “% Inhibition” value in series [5], in series [7] and in series [8] were 25%, 100% and 0%, respectively.

Regarding `Fc1cccc2sc(Nc3nc4c(s3)CCCC4)nc12`, the IC50 was greater than 9.16 µg/mL in [1]; greater than 9.16 µg/mL in [2]; greater than 9.16 µg/mL in series [3]; 4.36 µM in series [4]; greater than 9.16 µg/mL in series [6]; greater than 9.16 µg/mL in series [9]. The “% Inhibition” value in series [5] came out at 50%; in series [7], 100%; in [8], 0%.

On to `CCOC(=O)c1sc(NC(=O)C(C)Sc2ncnc3ccccc23)c(C(=O)OCC)c1C` (stereo not given), for which the IC50 is greater than 14.2 µg/mL in series [1]; greater than 14.2 µg/mL in series [2]; greater than 14.2 µg/mL in series [3]; 4.36 µM in series [4]; greater than 14.2 µg/mL in [6]; greater than 14.2 µg/mL in [9]. Also, the “% Inhibition” value in series [5] is 0%; in [7], 100%; in series [8] it was 0%.

Consider `COc1cccc2sc(Nc3nc4c(s3)CCCC4)nc12`, for which the half-maximal inhibitory concentration (IC50) in [1] is greater than 9.52 µg/mL; in series [2], greater than 9.52 µg/mL; in series [3] it was 3.81 µg/mL (≈ 12 µM); in [4] it was 3.44 µM; in series [6] it was greater than 9.52 µg/mL; in series [9], greater than 9.52 µg/mL. For the same compound, the “% Inhibition” value in series [5] is 50%; in series [7] it was 100%; in series [8], 0%.
